Screening data deposited in PubChem BioAssay by Broad Institute.
Shown is part of a subset that was picked to be rich in hits.
T cruzi growth-1 – blocks T. cruzi growth in NIH3T3 culture. T. cruzi beta-gal in NIH3T3, GalScreen luminescence, 90 h. inhibition, % at 8.34 µM. actives 5.9% (n = 77,000). AID 624255;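 active means mean inhibition above about 93%, with at least 55% of replicates each passing it, limit read from the data, passing the limit was not always enough; inconclusive means only one of those two conditions holds; inactive means neither condition holds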
IDH1 R132H inh – blocks human IDH1 R132H reductase activity; O75874; diaphorase/resazurin fluorescence, 60 min; inhibition, % at 10 µM; actives 0.18% (n = 70,000); in the data active means inhibition above about 34%; inconclusive means no clear call, values can overlap the other calls; inactive means below about 11%;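 further: 0% = DMSO and 100% = no enzyme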
KDM4C inh – blocks human GASC-1 (KDM4C) demethylase activity; Q9H3R0; GST-KDM4C 2-372, H3K9me3 peptide, LANCE TR-FRET; inhibition, % at 12.5 µM; actives 0.15% (n = 96,000); AID 720574;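 active means mean replicate inhibition above about 25%, with at least 55% of replicates also reaching it, limit read from the data, passing the limit was not always enough; inconclusive means only one of those two conditions met; inactive means neither condition met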
Target sequence (Q9H3R0 2-372 limits assumed): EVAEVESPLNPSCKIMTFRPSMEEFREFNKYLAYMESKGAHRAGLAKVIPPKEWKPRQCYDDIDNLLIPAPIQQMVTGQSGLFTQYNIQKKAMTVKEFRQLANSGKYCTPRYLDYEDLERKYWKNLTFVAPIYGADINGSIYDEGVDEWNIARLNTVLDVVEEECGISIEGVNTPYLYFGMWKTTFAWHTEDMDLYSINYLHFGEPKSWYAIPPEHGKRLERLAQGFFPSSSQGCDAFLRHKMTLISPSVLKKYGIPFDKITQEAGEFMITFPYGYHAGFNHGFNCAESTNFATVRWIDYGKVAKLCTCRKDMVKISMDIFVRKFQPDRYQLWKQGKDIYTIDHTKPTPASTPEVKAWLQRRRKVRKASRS
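Assay system: GST-GASC-1 enzyme fragment 2-372 | Amount: 10 nM enzyme | Medium: HEPES buffer, pH 7.5, plus ascorbate | Reagent: H3K9me3 peptide substrate, Fe(II), 2-oxoglutarate | Doses: Single-point compound screen | Incubation: 30 min demethylation and 1 h detection at room temperature | Measured by: LANCE TR-FRET, excitation 340 nm, emissions 618 and 671 nm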
T cruzi growth-2 – blocks T. cruzi growth in NIH3T3 host cells | shares compounds with T cruzi growth-1 | T. cruzi beta-gal in NIH3T3, GalScreen luminescence, 90 h | inhibition, % at 8.35 µM | actives 72% (n = 5,600);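 active means mean replicate inhibition above about 95% and at least 55% of replicates individually reaching it, limit read from the data; inconclusive means only one of the two criteria is met; inactive means neither criterion is met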
T cruzi growth-3 – Trypanosoma cruzi proliferation inhibition. shares compounds with T cruzi growth-1. T. cruzi beta-gal in NIH3T3, GalScreen luminescence, 90 h. inhibition, % at 2.09 µM. actives 21% (n = 5,600). AID 651740;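 active means mean inhibition above about 95%, with at least 55% of replicates also reaching it, limit read from the data; inconclusive means meets just one of the two conditions; inactive means meets neither condition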;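 further: plate controls were neutral control median for no effect and positive control median for full effect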
NIH3T3 tox – cytotoxicity in mouse NIH/3T3 fibroblasts | actives 14% (n = 5,600) | cytotoxicity (signal decrease), % at 8.35 µM | shares compounds with T cruzi growth-1 | NIH/3T3 viability, CellTiter-Glo ATP luminescence, 90 h;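 active means mean signal decrease across replicates above about 35% based on untreated-well scatter, with enough replicates individually passing, limit read from the data; inconclusive means no rule stated though some were filed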;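 further: 0% = median of neutral control wells and 100% = median of positive control wells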
3T3 cytotox 2 – cytotoxicity in mouse NIH/3T3 fibroblasts. inhibition, % at 24.9 µM. actives 56% (n = 5,600). NIH/3T3 viability, CellTiter-Glo ATP luminescence, 90 h. shares compounds with T cruzi growth-1;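 active means mean loss of cell viability signal at or above a set limit, and enough replicates individually reaching it; inconclusive means meets only the mean limit or only the replicate share; inactive means meets neither condition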;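 further: 0% = median of neutral control wells and 100% = median of positive control wells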
* marks the source's active call; other numbers are inactive results; u = inconclusive; x = no result shown.

SMILES	T cruzi growth-1	IDH1 R132H inh	KDM4C inh	T cruzi growth-2	T cruzi growth-3	NIH3T3 tox	3T3 cytotox 2
CC1(C)CC2/C(CO)=C\C=C[C@@](C)(O)CC[C@]21O (stereo not given in full)	x	-0.1	x	x	x	x	x
C[C@H](CO)N1C[C@H](C)[C@H](CN(C)S(=O)(=O)c2ccccc2)Oc2ncc(C#Cc3ccc(F)cc3)cc2C1=O	u	-1.2	-3.4	106.9*	53.8	20.5	16.2
CSc1ccccc1NC(=O)CN(C)S(=O)(=O)c1ccc(C)cc1	x	0.1	x	x	x	x	x
O=C(CSc1nnnn1-c1ccccc1)Nc1ccc(Br)cc1F	x	0.8	x	x	x	x	x
C[C@H]1CN([C@@H](C)CO)S(=O)(=O)c2ccc(C#CC3CC3)cc2O[C@H]1CN(C)Cc1ccccc1F	106.3*	-0.8	14.1	106.1*	76.6	11.3	106.6*
C=C1C(=O)O[C@H]2[C@H]1[C@@H](OC(=O)C(C)(O)C(C)Cl)C(OC(C)=O)/C(C(=O)OC)=C\CC[C@@]1(C)O[C@H]21 (stereo not given in full)	x	-0.7	x	x	x	x	x
Cc1ccccc1S(=O)(=O)N1[C@H](C#N)[C@@H](c2ccc(-c3ccccc3)cc2)[C@@H]1CO	66.6	x	0.4	x	x	x	x
Cc1ccc(N(C(C)C(=O)Nc2ccc(Cl)cc2)S(C)(=O)=O)cc1C (stereo not given)	x	0.4	x	x	x	x	x
CCc1c(C#N)c(SCC(=O)c2c(C)[nH]c3ccccc23)nc2c1C(=O)CC(C)(C)C2	x	0.8	x	x	x	x	x
O=C(Cc1ccccc1[N+](=O)[O-])Nc1cc(Cl)ccc1Oc1ccccc1	x	0.4	x	x	x	x	x
COC(=O)C[C@H]1CC[C@@H]2[C@H](COc3ccc(NS(=O)(=O)c4cccc(F)c4)cc3C(=O)N2C)O1	105.1*	x	-0.1	-6.7	-15.0	-4.5	-16.3
CC(=O)c1ccc(OC(=O)C(Cc2ccccc2)N2C(=O)C3C4C=CC(C5CC45)C3C2=O)cc1 (stereo not given)	x	0.1	x	x	x	x	x
O=C(C[C@@H]1CC[C@@H]2[C@H](COC[C@H](O)CN2Cc2cc(F)ccc2F)O1)N1CCc2ccccc2C1	100.2*	x	1.0	83.4	4.3	-14.7	20.1
CCN(CC(=O)Nc1cc([N+](=O)[O-])ccc1C)S(=O)(=O)c1ccc(C)cc1	x	-1.2	x	x	x	x	x
N#C[C@@H]1N[C@H](CO)[C@H]1c1ccc(C#CC2CCCC2)cc1	90.8	x	0.6	x	x	x	x
CC(C)CC#Cc1ccc2c(c1)O[C@H](CN(C)S(=O)(=O)c1ccc(F)cc1)[C@@H](C)CN([C@H](C)CO)S2(=O)=O	x	0.3	0.6	x	x	x	x
COc1cccc(NC(=O)N(C)C[C@H]2Oc3ncc(C#Cc4ccccc4)cc3C(=O)N([C@@H](C)CO)C[C@H]2C)c1	u	x	x	104.5*	51.5	2.3	38.3*
C[C@H]1CN([C@@H](C)CO)C(=O)CCCn2cc(nn2)CO[C@@H]1CN(C)C(=O)Nc1ccc(N2CCN(C)CC2)cc1	7.3	x	-0.1	x	x	x	x
COCC#Cc1ccc2c(c1)O[C@H](CN(C)S(=O)(=O)c1cccc(F)c1)[C@@H](C)CN([C@@H](C)CO)S2(=O)=O	81.5	0.1	-2.1	x	x	x	x
Cn1cnc(S(=O)(=O)N2CCCCN3[C@H](CO)[C@@H](c4ccc(-c5ccccc5)cc4)[C@H]3C2)c1	98.3*	x	-1.1	40.0	-32.7	-7.3	-5.0
O=C(C[C@H]1CC[C@@H]2[C@H](COC[C@@H](O)CN2CCC(F)(F)F)O1)NCC1CCCCC1	107.5*	x	-0.7	32.3	6.0	21.3	23.7
COc1cccc(N(CC(=O)Nc2cccc(Cl)c2)S(C)(=O)=O)c1	x	0.4	x	x	x	x	x
